Test results reported in ChEMBL document CHEMBL1250442, “Inhibiting gene expression at transcription start sites in chromosomal DNA with antigene RNAs” (Nat Chem Biol, 2005).
Active and inactive are the calls of the source. The rule behind the calls is not given here.

Experiments:
[1] = tested on: T47D; assay: Inhibition of PR-B mRNA gene expression in human T47D cells at 100 nM by syber green assay; type: functional
How it was run: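 T47D cells in RPMI-1640 with 10% FBS, NEAA, insulin, 37 °C, 5% CO2. Plated two days before transfection without antibiotics. Oligofectamine-mediated duplex RNA transfection at 100 nM final, medium changed at 24 h, harvest five days post-transfection. Total RNA extracted with TRIzol. hPR mRNA quantified by SYBR Green qPCR: 50 °C 2 min, 95 °C 10 min, then 40 cycles of 95 °C 15 s / 60 °C 1 min.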

[2] = tested on: T47D; assay: Inhibition of PR-A mRNA gene expression in human T47D cells at 100 nM by syber green assay; type: functional
How it was run: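 T47D cells plated at 80,000/well without antibiotics two days before Oligofectamine transfection with agRNA duplex (25 or 100 nM final); medium changed at 24 h, harvest day 5 unless stated otherwise. TRIzol total RNA; PR mRNA by real-time PCR with SYBR Green: 50 °C 2 min, 95 °C 10 min, 40 cycles 95 °C 15 s/60 °C 1 min.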

[3] = tested on: T47D; assay: Cytotoxicity against human T47D cells assessed as effect on cellular morphology; type: cell-based
[4] = tested on: T47D; assay: Inhibition of PR-A gene expression in human T47D cells at 25 nM by syber green assay in presence of 10 nM estradiol; type: functional, cell-based
[5] = tested on: T47D; assay: Inhibition of PR-B gene expression in human T47D cells at 25 nM by syber green assay in presence of 10 nM estradiol; type: functional, cell-based
[6] = tested on: T47D; assay: Inhibition of major vault protein expression in human T47D cells at 100 nM by syber green assay; type: functional, cell-based

Structure (SMILES) | inhibition at 0.1 µM [1] | inhibition at 0.1 µM [2] | Activity [3] | inhibition [4] | inhibition [5] | inhibition [6]
Cc1cn([C@H]2C[C@H](OP(=O)(O)OC[C@H]3O[C@@H](n4cc(C)c(=O)[nH]c4=O)C[C@@H]3O)[C@@H](COP(=O)(O)O[C@H]3[C@@H](O)[C@H](n4ccc(N)nc4=O)O[C@@H]3COP(=O)(O)O[C@H]3[C@@H](O)[C@H](n4ccc(N)nc4=O)O[C@@H]3COP(=O)(O)O[C@H]3[C@@H](O)[C@H](n4cnc5c(N)ncnc54)O[C@@H]3COP(=O)(O)O[C@H]3[C@@H](O)[C@H](n4ccc(N)nc4=O)O[C@@H]3COP(=O)(O)O[C@H]3[C@@H](O)[C@H](n4cnc5c(N)ncnc54)O[C@@H]3COP(=O)(O)O[C@H]3[C@@H](O)[C@H](n4ccc(N)nc4=O)O[C@@H]3COP(=O)(O)O[C@H]3[C@@H](O)[C@H](n4ccc(N)nc4=O)O[C@@H]3COP(=O)(O)O[C@H]3[C@@H](O)[C@H](n4ccc(=O)[nH]c4=O)O[C@@H]3COP(=O)(O)O[C@H]3[C@@H](O)[C@H](n4cnc5c(=O)[nH]c(N)nc54)O[C@@H]3COP(=O)(O)O[C@H]3[C@@H](O)[C@H](n4cnc5c(N)ncnc54)O[C@@H]3COP(=O)(O)O[C@H]3[C@@H](O)[C@H](n4ccc(N)nc4=O)O[C@@H]3COP(=O)(O)O[C@H]3[C@@H](O)[C@H](n4ccc(N)nc4=O)O[C@@H]3COP(=O)(O)O[C@H]3[C@@H](O)[C@H](n4cnc5c(=O)[nH]c(N)nc54)O[C@@H]3COP(=O)(O)O[C@H]3[C@@H](O)[C@H](n4ccc(N)nc4=O)O[C@@H]3COP(=O)(O)O[C@H]3[C@@H](O)[C@H](n4ccc(=O)[nH]c4=O)O[C@@H]3COP(=O)(O)O[C@H]3[C@@H](O)[C@H](n4ccc(N)nc4=O)O[C@@H]3COP(=O)(O)O[C@H]3[C@@H](O)[C@H](n4ccc(=O)[nH]c4=O)O[C@@H]3COP(=O)(O)O[C@H]3[C@@H](O)[C@H](n4ccc(N)nc4=O)O[C@@H]3COP(=O)(O)O[C@H]3[C@@H](O)[C@H](n4ccc(=O)[nH]c4=O)O[C@@H]3CO)O2)c(=O)[nH]c1=O | < 20% | < 20% | Non-toxic | – | – | –
Cc1cn(CC(=O)N(CCNC(=O)CN(CCNC(=O)CN(CCNC(=O)CN(CCNC(=O)CN(CCNC(=O)CN(CCNC(=O)CN(CCNC(=O)CN(CCNC(=O)CN(CCNC(=O)CN(CCNC(=O)CN(CCNC(=O)CN(CCNC(=O)CN(CCNC(=O)CN(CCNC(=O)CN(CCNC(=O)CN(CCNC(=O)CN(CCNC(=O)CN(CCNC(=O)CN(CCNC(=O)CN(CCNC(=O)CN)C(=O)Cn2cnc3c(=O)[nH]c(N)nc32)C(=O)Cn2cnc3c(=O)[nH]c(N)nc32)C(=O)Cn2cnc3c(=O)[nH]c(N)nc32)C(=O)Cn2ccc(=O)[nH]c2=O)C(=O)Cn2cnc3c(=O)[nH]c(N)nc32)C(=O)Cn2cnc3c(N)ncnc32)C(=O)Cn2cnc3c(=O)[nH]c(N)nc32)C(=O)Cn2cnc3c(N)ncnc32)C(=O)Cn2cnc3c(=O)[nH]c(N)nc32)C(=O)Cn2ccc(=O)[nH]c2=O)C(=O)Cn2ccc(=O)[nH]c2=O)C(=O)Cn2ccc(N)nc2=O)C(=O)Cn2ccc(N)nc2=O)C(=O)Cn2ccc(N)nc2=O)C(=O)Cn2ccc(N)nc2=O)C(=O)Cn2cnc3c(N)ncnc32)C(=O)Cn2ccc(=O)[nH]c2=O)C(=O)Cn2ccc(N)nc2=O)C(=O)Cn2ccc(=O)[nH]c2=O)CC(=O)NCCN(CC(=O)NCC(=O)O)C(=O)Cn2cc(C)c(=O)[nH]c2=O)c(=O)[nH]c1=O | 91% | 91% | – | Active | Active | Active
